Data: PMC3286832 (Nature Communications, 2011)

Key:
[1] = target: T1, MPP8 chromodomain (Homo sapiens, UniProt Q99549); test: Co-crystal structure MPP8 chromodomain–hDNMT3AK47me2 peptide; assay type: binding
T1 sequence (Q99549 59-118 limits assumed): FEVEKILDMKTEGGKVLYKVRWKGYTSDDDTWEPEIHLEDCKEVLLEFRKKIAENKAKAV

[2] = target: GLP catalytic SET domain (Homo sapiens, UniProt Q9H9B1); test: In vitro methylation assay with GLP catalytic SET domain; assay type: biochemical; settings: [methyl-3H]AdoMet, SDS–PAGE and fluorography / autoradiogram
Chain of GLP catalytic SET domain (Q9H9B1 1126-1243 limits assumed): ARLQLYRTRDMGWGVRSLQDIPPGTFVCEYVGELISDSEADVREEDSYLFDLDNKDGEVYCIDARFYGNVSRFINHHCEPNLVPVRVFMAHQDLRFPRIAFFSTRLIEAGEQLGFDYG
How it was run: (§1)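 E. coli-expressed hG9a or hGLP SET domain (1.6 μM) was incubated with 13.0 μM substrate (mDnmt3a N-terminal fragments or other GST-tagged proteins) and 2.8 μM [methyl-3H]AdoMet in 20 mM Tris–HCl pH 8.5 at 30 °C for 8 min. Products were resolved by SDS–PAGE and detected by fluorography/autoradiography.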

[3] = target: G9a catalytic SET domain (Homo sapiens, UniProt Q96KQ7); test: In vitro methylation assay with G9a catalytic SET domain; assay type: biochemical; settings: [methyl-3H]AdoMet, 30 °C, 8 min, pH 8.5, SDS–PAGE and fluorography
Chain of G9a catalytic SET domain (Q96KQ7 1038-1155 limits assumed): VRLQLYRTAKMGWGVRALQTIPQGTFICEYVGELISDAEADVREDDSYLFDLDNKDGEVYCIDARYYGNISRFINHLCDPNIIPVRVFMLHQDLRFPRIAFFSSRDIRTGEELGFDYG
How it was run: as §1

[4] = test system: DNA methylation, H3K9 methylation, H3K4 methylation; settings: ref [4]; cited from earlier work

Molecule	methylation by GLP [2]	also measured
YEPSTTARKVGRPGR [hDNMT3AK47me2]	–	pairwise root-mean-square-deviation to MPP8-H3K9me3 structure ([1]; 54 pairs of main-chain atoms, vs PDB 3QO2): ~ 0.6 Å; binding mode in MPP8 chromodomain ([1]; crystal structure (3SVM)): bound in an extended conformation in an acidic cleft of the chromodomain
hDNMT3A residues 1–94: GST-tagged hDNMT3A N-terminal fragment	are methylated	–
Dnmt3a-N: N-terminal fragment of mouse Dnmt3a (residues 1–274)	methylate the N-terminal fragment of Dnmt3a	methylation by G9a [3]: methylate the N-terminal fragment of Dnmt3a
hDNMT3A K47R (residues 1–223): K47R substitution in hDNMT3A N-terminal domain	eliminates methylation	–
Nc1ncn([C@H]2C[C@H](O)[C@@H](CO)O2)c(=O)n1 [5-aza-2′-deoxycytidine]	–	effect on DNA, H3K9 and H3K4 methylation [4]: leads to depletion of DNA methylation and of H3K9 methylation, and a corresponding increase in H3K4 methylation
hDNMT3A residues 1–223: GST-tagged hDNMT3A N-terminal fragment	are methylated	–
